The EternaBench riboswitch data

Tested on: MS2 coat protein
Assay: apparent Kd, MS2 coat protein; higher = weaker binding; RNA-MaP array; FMN 200 µM where present
Summary of the method: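 Green signal was scaled to red-channel RNA signal and control-cluster median Fmax, and the apparent Kd was taken as the median of filtered per-cluster binding-curve fits. The binding series used SNAP-549-labelled MS2 coat protein from 0.7 or 1.5 nM, doubling to 3 µM, on designs transcribed by stalled E. coli RNA polymerase on Illumina sequencing-chip clusters. Each series ran without and then with constant ligand in 100 mM Tris-HCl pH 7.5, 80 mM KCl, 4 mM MgCl2, BSA, DTT, yeast tRNA and Tween-20.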

[1] = designed as: OFF switch for flavin mononucleotide, no ligand
[2] = ligand present: flavin mononucleotide, designed as: OFF switch for flavin mononucleotide
[3] = designed as: ON switch for flavin mononucleotide, no ligand
[4] = ligand present: flavin mononucleotide, designed as: ON switch for flavin mononucleotide

| Sequence | apparent Kd [1] | apparent Kd [2] | apparent Kd [3] | apparent Kd [4] |
| --- | --- | --- | --- | --- |
| ACUACUUAGUGAGGAUAUACAUAAUUUAUAACUGUAGAAGGCACAAACCUCAAUACAUGAGGAUCACCCAUGUGGUAUAUCUAU | 188 nM | 380 nM |  |  |
| GUUAGUUAAGGAUAUACUGGGAGCUGCGGCGUCUCGCCGCAACAUGAGGAUCACCCAUGUAGAAGGUGACCGUU | 640 nM | 285 nM |  |  |
| GGAUCGAAAGUGAGGAUAUGCUGGUCCUUGGAUCAGCAGAAGGCACAUGAGGAUCACCCAUGUUUCCACGGUCC | 19.5 nM | 91 nM |  |  |
| GGAGGACAUGAGGAUCACCCAUGUGGAUGGGCGCUAGGAUAUGCGAGAGGAUGGAGAGAAGCAGAAGGAGUGGGUU |  |  | 150 nM | 107 nM |
| GAGCGAAAGCUCAAUGUCGAUAGCAGAAGGACAUGAAAACAUGAAAAUACAUGAGGAUCACCCAUGUAGGAUAUGCUAUCGACU | 6.7 nM | 24.3 nM |  |  |
| CGUCUAUGCCAGAAGGCAUGUCAAAAGACAUGAGGAUCACCCAUGUAAAUGAGGAUAUGGCAUAGACGAAAAGUGCGAAAGCAC |  |  | 136 nM | 13.6 nM |
| AGAUGGUAUAUAGGAUAUCAUGUGCAAACAUGAGGAUCACCCAUGUAGAGACGUCAGUCUAAUAAUGAGAAGGAUAUACCAUCU |  |  | 37.1 nM | 9.97 nM |
| CCGGAAAUGGAGGAUAUAGGAGUCGAUAGACACCUAGAAGGUCAGACAUGAGGAUCACCCAUGUGUCCUACCGG | 17.2 nM | 21.8 nM |  |  |
| GCCGUGAUAGCAGGAUAUGCUCCGGUUGCUCAUACAUGAGGAUCACCCAUGUCACGUGCGGUGGUGCAGAAGGGUUGAAGCGAU |  |  | 764 nM | 209 nM |
| AAGUGUAUAGGAUAUGCGUGGAAAAGGUGUAUUCACCAGCGACAUGAGGAUCACCCAUGUAGAAGGGUAUGUAA | 94.6 nM | 54.5 nM |  |  |
| CGUUCGUGAGGAUAUUGUGGAAUUGACAUGAGGAUCACCCAUGUGGCCAUUGUCGACUCGCAAGAAGGCAUAGAUU | 54.2 nM | 189 nM |  |  |
| UUUAUGUCAGGAUAUGAUUAGAUCUACUUCGGUAGAUCUAAUCAGAAGGGACAUGAGGAUCACCCAUGUAGUUU | 111 nM | 226 nM |  |  |
| GUAGCAUACCGAGGAUAUUCAGGGCGUGGUUAAACAUGAGGAUCACCCAUGUGGCGAAAGCCUAGGGAGAAGGCGGAAUGCUAC |  |  | 28.7 nM | 22.5 nM |
| UUUUCUCGUGAGAAGGACAUGAGGAUCACCCAUGUAGGAUAUCGUGGGAGACAGGAAUUGAAUCUUCGGAUUCAAUUCCUGUCU |  |  | 104 nM | 8.82 nM |
| AAUUUACAGCUAGGAUAUACAUGAGGAUCACCCAUGUAACGAUCGGAUCUUAUGAUCGUAUCCGUGUAGAAGGAGCAAAUAAGA | 6.46 nM | 6.39 nM |  |  |
| CCCAAACUUGGGCUUGGUUGUGCAUAGGAUAUCCUUGGACAUGAGGAUCACCCAUGUACAACUGUGGAGAAGGGUGCAGGACCU |  |  | 39.1 nM | 16.4 nM |
| AAAUUCAGAGGAUAUGCGCAUAGAUAAGACUUUUUUUCUUAACAUGAGGAUCACCCAUGUAGAAGGCUGUAAUA | 18.4 nM | 16.7 nM |  |  |
| GUCGGAAACGACAAACGUAGCAUACGAGAAGGCUGAUCCACGACAUGAGGAUCACCCAUGUAUUUAGAGGAUAUUGGAUGCUAC |  |  | 126 nM | 20.3 nM |
| UGAUAGGACAGAGGAUAUACAGAUAGGAUCUACUAUCCUCCUUAAAUAACAUGAGGAUCACCCAUGUAGAAGGCUGUCCUAUCU | 26.5 nM | 182 nM |  |  |

| Sequence | apparent Kd [1] | apparent Kd [2] | apparent Kd [3] | apparent Kd [4] |
| --- | --- | --- | --- | --- |
| UCGGCGCGAGGAUAUACGUUUGCUUUUUUUCGUUUUUGUGUACAUGAGGAUCACCCAUGUAGAAGGCGCGCCGC | 15.2 nM | 22.4 nM |  |  |
| ACGGCUGUCAGAGGAUAUGGUUACAUGAGGAUCACCCAUGUCAAGGGUCUAAUUAAGUAUAACUACUAGAAGGCUGAUGGCCGA | 282 nM | 129 nM |  |  |
| UCACCUGCCGAGGAUAUGAACGUAUUGAAUUGAUUAGAAGGCGGCACAUGAGGAUCACCCAUGUCACUGCACGC | 11.7 nM | 11.5 nM |  |  |
| AAAAAGUGAGGAUAUGCACUGUCCUGUAGACGCGAGCAGUUGUAGAAGGCACAUGAGGAUCACCCAUGUUUAAA | 25.1 nM | 22.5 nM |  |  |
| CUGAGGUCAGGAUAUGCAUGGCGGGACUUGCGUCGUGGCGUGCAGAAGGGACAUGAGGAUCACCCAUGUGGAGA | 88.5 nM | 203 nM |  |  |
| CAGUUAAAAGUGAGGUCUUCGACAUGAGGAUCACCCAUGUACGAGGAUAUGUAAUAUACGGUAUAGCAGAAGGCGUAUGGGUGU | 20.9 nM | 46.9 nM |  |  |
| GCUAUGUCAGGAUAUGCUAGUGCUAGUGAAAGCUAGUGCUAGUAGAAGGGACAUGAGGAUCACCCAUGUGUAGU | 108 nM | 374 nM |  |  |
| AUUAUUAAAGUGAGGAUAUCUAGAGCCUCGGCUCUAGAGAAGGCACAUGAGGAUCACCCAUGUCUCAAUUAUUA | 19.1 nM | 56.1 nM |  |  |
| UAUAUUUUUAUAGGAUAUGGAUAUGAUGCAUAUCCAGAAGGGUGAAUAUAAUAUUUUCUGUACAUGAGGAUCACCCAUGUUUAG |  |  | 116 nM | 46.9 nM |
| AACCAGUUGGUAGGAUAUGGUGCAGUGCUCGUACCAGAAGGACCAACAUGAGGAUCACCCAUGUUGGAAAGUCAACAUUAAUGA | 6.23 nM | 16.4 nM |  |  |
| GCAGGACAUGAGGAUCACCCAUGUUCAAAAUAUUGAGGAUAUGGAUACGGUAUAUCCGAACCAGAAGGCAACCUGC |  |  | 20.5 nM | 17.1 nM |
| GGAUAGAACAGAGGAUAUACGUGCUAGAGAUACUAGCAAAAUUUCCUCACAUGAGGAUCACCCAUGUAGAAGGCUGUCCUAUCG | 11.8 nM | 208 nM |  |  |
| UUGUUGUAUGUAGGAUAUGCAUAUUAUUAUUAUGCAGAAGGACAUGAGGAUCACCCAUGUAUAUUAUUAUUAUAUGUUAUAUAU | 26 nM | 34.2 nM |  |  |
| ACAUGAUAUGUAGGAUAUCACAUUAAUUGAUUAAUAUUUGAAUAUAGGAUUUGAGAAGGACAUUUACAUGAGGAUCACCCAUGU | 20.1 nM | 14.4 nM |  |  |
| GCCGUAAAUGUGAGGAUAUACCUAUGGAUACAUAGGUAGAAGGCACAUGAGGAUCACCCAUGUUCUCAAUCGGC | 179 nM | 930 nM |  |  |
| UAUGAAUGAGGAUAUGCAUAGUAGACUCCUCAUUUCUUCGGACAUGAGGAUCACCCAUGUAGAAGGCGUUGCGU | 33.1 nM | 58 nM |  |  |
| GAUGCUAUCGGAGGAUAUUCAUACCGGAAACGGACAUGAGGAUCACCCAUGUGGCGAAAGCCUUGGGAGAAGGCCGAUAGCAUC |  |  | 610 nM | 20.5 nM |
| AGCAUGUGAGGAUAUGCGGACUCCGGUAAAUCUGAAGUCCAGUAGAAGGCACAUGAGGAUCACCCAUGUGAGAU | 43 nM | 110 nM |  |  |
| GAUCCUUCUGUUAGGAUAUGCUUCGGGCUUCCGCAGCAGAAGGAACAUGAGGAUCACCCAUGUCAAAUAAAAUC | 22.9 nM | 94.1 nM |  |  |

| Sequence | apparent Kd [1] | apparent Kd [2] | apparent Kd [3] | apparent Kd [4] |
| --- | --- | --- | --- | --- |
| AUCAGCUCGUCAGGAUAUACGUCACUGCGUCAGCAGUGUGGUAAGAUCACAUGAGGAUCACCCAUGUAGAAGGGACGAGCUGAC | 14.2 nM | 306 nM |  |  |
| AGACGGAUCCGCGGUCGAUGCUAACUAGAAGGGCAGGUCACAUGAGGAUCACCCAUGUAGUAUAUGUAGGAUAUAGGAAGCGUG |  |  | 95.2 nM | 20.9 nM |
| GACUGGCAGCUAGGAUAUGGGCGAUCACAUGAGGAUCACCCAUGUCAACAUCAAAACAAGAUUAACCAGAAGGAGCCGCGGGUU |  |  | 16.1 nM | 110 nM |
| UGUGCGUAUGUGAGGAUAUGCUGGUCCUUGGAUCGGCAGAAGGCACAUGAGGAUCACCCAUGUGGUGUCGUUCC | 144 nM | 57.8 nM |  |  |
| AGAGACUUGGGAGGAUAUGCCUGAUGGACACGGGCAGAAGGCCCAAACAUGAGGAUCACCCAUGUAUCUAAGCCCUGGAAGGGC |  |  | 310 nM | 20.6 nM |
| UCGGACGUCGUAGGAUAUGUAGGAUAUUCCUACAUGAGGAUCACCCAUGUUGACAUGGAAGAAGGACAGAAGGACGAUGUCCAU |  |  | 192 nM | 4.7 nM |
| CAGCCCUGAGGAUAUCCAUCCUUGUACAUGAGGAUCACCCAUGUUUUCCUCUGGGCUUUUGGAGAAGGCAGGUAUC | 78.3 nM | 82.3 nM |  |  |
| CACUGCAAUGUAGGAUAUCGACUGGAUAACAGUCGAGAAGGACAUGAGGAUCACCCAUGUACUUUGAGUGAAUAAUAAGCAGUG | 16.5 nM | 59.7 nM |  |  |
| GUGGUCAGACAUGAGGAUCACCCAUGUGGAAUAAAUAACGUCAAGGAUAUACAAUAUAGGAUAUAGUAGAAGGUGAGAUUGGUG |  |  | 114 nM | 113 nM |
| GGUGCGUCUGUGAGGAUAUGCUGGUCCUUGGAUCAGCAGAAGGCACAUGAGGAUCACCCAUGUGGUGUCGUACC | 233 nM | 129 nM |  |  |
| UUUUACUUAGGAUAUACAUUUUUUUAUUUAUUUAUAAUAUUACAUGAGGAUCACCCAUGUAGAAGGGAGAUUUU | 77 nM | 63.4 nM |  |  |
| CCAAGCUGUGUGAGGAUAUGCUGAACCUUGGUUCAGCAGAAGGCACAUGAGGAUCACCCAUGUGAAGAGCUUGG | 17.3 nM | 69.3 nM |  |  |
| GACCUCACGGUCAGGAUAUCAGAACGUAAUGCGCAUGAGAAGGGACAUGAGGAUCACCCAUGUGGGCUCGUCGC | 13.5 nM | 17 nM |  |  |
| GAGCGAAAGCUCAAUGUCGAUAGCAGAAGGACAUGUAAUCAUGAAAUAACAUGAGGAUCACCCAUGUAGGAUAUGCUAUCGACU | 309 nM | 88.8 nM |  |  |
| UGUAACCAAGGAUAUACAUGAGGAUCACCCAUGUAAUGUAGUAUAGUGUGUGUGAGGUGUAGAAGGAGGGAUGU | 76.3 nM | 73.6 nM |  |  |
| AAGGUCAAGAUAGGAUAUGUUUCAUGAUAGAUAACAGAAGGAUCUAGAACAUGAGGAUCACCCAUGUGGCACAUAGAGUGGUGA |  |  | 429 nM | 441 nM |
| AGAAAACAUGAGGAUCACCCAUGUGAGGAUAUGCAAAUAUAUACGAAAGAUUAUAAAAGCAGAAGGCACAAAAG | 111 nM | 130 nM |  |  |
| GGUACUCAAAGAGUACCAAUACGAACAUGAGGAUCACCCAUGUAGGAUAUGCUACUCAAAGAGUAGCAGAAGGACAUGUACCUA | 17.5 nM | 99.2 nM |  |  |
